# Measurements published in ChEMBL document CHEMBL1158492, “Triazole inhibitors of Cryptosporidium parvum inosine 5'-monophosphate dehydrogenase” (J Med Chem, 2009).
# What was measured:
# [1] = target: T1, Inosine-5'-monophosphate dehydrogenase (Cryptosporidium parvum, UniProt Q8T6T2); test: Inhibition of Cryptosporidium parvum recombinant IMPDH expressed in Escherichia coli TX685 assessed as NADH production by fluorescence assay in absence of 0.05% fatty acid free bovine serum albumin
# T1 sequence (Q8T6T2 whole entry): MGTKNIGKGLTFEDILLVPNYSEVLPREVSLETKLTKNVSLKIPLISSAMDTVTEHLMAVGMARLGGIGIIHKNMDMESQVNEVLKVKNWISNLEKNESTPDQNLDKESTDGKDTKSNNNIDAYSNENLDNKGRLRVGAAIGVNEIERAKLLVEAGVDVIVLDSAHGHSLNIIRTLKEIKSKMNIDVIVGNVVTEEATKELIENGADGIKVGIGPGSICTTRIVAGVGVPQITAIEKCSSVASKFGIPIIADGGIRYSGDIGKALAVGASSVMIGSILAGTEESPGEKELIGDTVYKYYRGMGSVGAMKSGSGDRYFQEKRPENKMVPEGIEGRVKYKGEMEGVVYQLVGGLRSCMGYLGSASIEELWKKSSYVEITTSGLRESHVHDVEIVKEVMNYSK
# Procedure, shortened: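 Enzyme (10 nM) pre-incubated with inhibitor 5 min at room temperature before adding substrates (150 μM IMP, 300 μM NAD). Inhibitor range 25 pM–5 μM. NADH read by fluorescence. Initial velocities averaged over quadruplicates. IC50 from vi/vo, mean ± SD of three independent determinations.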
# [2] = target: T2, Inosine-5'-monophosphate dehydrogenase 2 (Homo sapiens, UniProt P12268); test: Inhibition of human recombinant IMPDH2 expressed in Escherichia coli guaB assessed as NADH production at 5 uM by fluorescence assay
# [3] = target: T1, Inosine-5'-monophosphate dehydrogenase; test: Inhibition of Cryptosporidium parvum recombinant IMPDH expressed in Escherichia coli TX685 assessed as NADH production by fluorescence assay in presence of 0.05% fatty acid free bovine serum albumin
# Procedure, shortened: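 Same IMP→XMP fluorescence (NADH) assay, with 0.05% fatty acid free BSA added. Conditions: 10 nM enzyme, 5 min room-temperature pre-incubation with inhibitor, then 150 μM IMP and 300 μM NAD. IC50 from three independent experiments, mean ± SD.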
# [4] = target: T2, Inosine-5'-monophosphate dehydrogenase 2; test: Inhibition of human recombinant IMPDH2 expressed in Escherichia coli guaB assessed as NADH production by fluorescence assay
# [5] = target: T1, Inosine-5'-monophosphate dehydrogenase; test: Inhibition of Cryptosporidium parvum recombinant IMPDH expressed in Escherichia coli guaB assessed as NADH production by fluorescence assay
# Procedure, shortened: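 E. coli-expressed CpIMPDH at 10 nM, preincubated with inhibitor (25 pM - 5 μM) for 5 min at room temperature before adding 150 μM IMP and 300 μM NAD. NADH read by fluorescence from initial velocities, in quadruplicate. IC50 ± SD from three independent runs, some also with 0.05% fatty-acid-free BSA.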
# [6] = target: T3, Inosine-5'-monophosphate dehydrogenase (Cryptosporidium parvum) (UniProt Q8T6T2); test: Ratio of campaign IC50 to compound IC50 for Cryptosporidium parvum recombinant IMPDH expressed in Escherichia coli TX685 in absence of 0.05% fatty acid free bovine serum albumin
# T3 sequence (whole entry): T1 sequence (Q8T6T2 whole entry)
Ratio IC50 [6],SMILES,IC50 [1],inhibition [2],IC50 [3],IC50 [4],EC50 [5]
–,CC(Oc1cccc2ccccc12)c1cn(-c2ccccc2Cl)nn1 (configuration not stated),> 5000 nM,< 10%,–,–,–
–,O=C(Nc1ccc(Cl)cc1)C(Oc1cccc2ccccc12)C1CC1 (configuration not stated),> 5000 nM,< 10%,–,–,–
–,CC(Oc1cccc2c1ccc[n+]2[O-])c1cn(-c2ccc(Cl)cc2)nn1 (configuration not stated),44 nM,< 10%,59 nM,–,–
–,CC(Oc1ccccc1)C(=O)Nc1ccc(Cl)cc1 (configuration not stated),3300 nM,–,–,> 50000 nM,3300 nM
–,CC(Oc1ccnc2ccccc12)C(=O)Nc1ccc(Cl)cc1 (configuration not stated),660 nM,< 10%,860 nM,–,–
–,C[C@@H](Oc1cccc2ncccc12)c1cn(-c2ccc(Cl)cc2)nn1,9 nM,< 10%,30 nM,–,–
–,CC(Oc1cc[n+]([O-])c2ccccc12)c1cn(-c2ccc(Cl)cc2)nn1 (configuration not stated),29 nM,< 10%,50 nM,–,–
–,Clc1ccc(-n2cc(COc3ccnc4ccccc34)nn2)cc1,440 nM,< 10%,480 nM,–,–
–,CC(Oc1ccnc2ccccc12)c1cn(-c2ccc(Cl)cc2)nn1 (configuration not stated),24 nM,< 10%,230 nM,–,–
–,C[C@H](Oc1ccnc2ccccc12)c1cn(-c2ccc(C#N)c(Cl)c2)nn1,600 nM,< 10%,2300 nM,–,–
–,CC(Oc1ccnc2ccccc12)c1cn(-c2ccc(C#N)cc2)nn1 (configuration not stated),140 nM,< 10%,340 nM,–,–
–,C[C@@H](Oc1cc[n+]([O-])c2ccccc12)c1cn(-c2ccc(Cl)cc2)nn1,13 nM,< 10%,50 nM,–,–
–,CC(Oc1ccnc2ccccc12)c1cn(-c2ccc(C#N)c(Cl)c2)nn1 (configuration not stated),40 nM,< 10%,1400 nM,–,–
–,CC(C)C(Oc1cccc2ccccc12)c1cn(-c2ccc(Cl)cc2)nn1 (configuration not stated),> 5000 nM,< 10%,–,–,–
–,CC(Oc1cccc2ccccc12)c1cn(-c2ccc(Cl)cc2)nn1 (configuration not stated),130 nM,< 10%,780 nM,–,–
–,CC(Oc1ccnc2ccccc12)c1cn(-c2ccc(Cl)c(Cl)c2)nn1 (configuration not stated),20 nM,< 10%,700 nM,–,–
–,O=C(Nc1ccc(Cl)cc1)C(Oc1cccc2ccccc12)c1ccccc1 (configuration not stated),> 5000 nM,< 10%,–,–,–
3,CC(Oc1cccc2ccccc12)C(=O)Nc1ccc(Cl)cc1 (configuration not stated),1060 nM,< 10%,1640 nM,–,–
–,CC(Oc1cc[n+]([O-])c2ccccc12)c1cn(-c2ccc(Cl)c(Cl)c2)nn1 (configuration not stated),18 nM,< 10%,42 nM,–,–
–,CC(C)C(Oc1cccc2ccccc12)C(=O)Nc1ccc(Cl)cc1 (configuration not stated),710 nM,< 10%,830 nM,–,–
–,CC(Oc1ccc(Cl)c2ccccc12)c1cn(-c2ccc(Cl)cc2)nn1 (configuration not stated),87 nM,< 10%,3900 nM,–,–
–,C[C@@H](Oc1ccnc2ccccc12)c1cn(-c2ccc(Cl)c(Cl)c2)nn1,9 nM,< 10%,650 nM,–,–
–,C[C@@H](Oc1ccnc2ccccc12)c1cn(-c2ccc(C#N)c(Cl)c2)nn1,31 nM,< 10%,1100 nM,–,–
–,C[C@@H](Oc1cccc2c1ccc[n+]2[O-])c1cn(-c2ccc(Cl)cc2)nn1,24 nM,< 10%,52 nM,–,–
–,C[C@H](Oc1ccnc2ccccc12)c1cn(-c2ccc(Cl)c(Cl)c2)nn1,130 nM,< 10%,880 nM,–,–
